Measured values reported in ChEMBL document CHEMBL1255483, “Intra- and extracellular activities of dicloxacillin against Staphylococcus aureus in vivo and in vitro” (Antimicrob Agents Chemother, 2010).
≈ marks a conversion by molar mass, not a printed value. Calls of active or inactive are those of the source. The calls are words filed in the database; no cut-off is given here.

Legend:
[1] = system: Staphylococcus aureus; test: Bactericidal activity against Staphylococcus aureus ATCC 25923 assessed as log change in bacterial count after 24 hrs; type: functional
Summary of the method: (§1)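 Extracellular broth time- and concentration-kill test. The inoculum was ~10⁶ CFU/ml, exposed to a wide range of DCX concentrations, with CFU counted after 5 and 24 h. The read-out was Δlog CFU/ml versus time zero (mean ± SD, n = 3). A sigmoidal fit with slope 1 gave Emax and EC50. Cstatic was read by graphical interpolation as the concentration giving no change from the inoculum.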

[2] = Cmax in NMRI mouse at 1200 mg/kg, sc; type: ADME, organism-based; set-up: dose 1200 mg/kg, route subcutaneous; settings: in vivo
[3] = system: THP-1; test: Cytotoxicity against human THP1 cells at 500 mg/L after 24 hrs by trypan blue exclusion method; type: cell-based; settings: thp-1, 24 h
Summary of the method: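 THP-1 macrophage viability was checked by trypan blue exclusion after 24 h of exposure to DCX at concentrations up to 500 mg/liter.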

[4] = AUC (24 hrs) in NMRI mouse at 60 mg/kg, sc; type: ADME, organism-based; set-up: time < 24 hr, dose 60 mg/kg, route subcutaneous; settings: plasma
Summary of the method: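 Single subcutaneous DCX doses given to NMRI mice. Blood was collected into EDTA tubes, and plasma drug was assayed by microbiological bioassay with S. lutea ATCC 9391 (detection limit 1.5 mg/liter, linear to 100 mg/liter). Values came from noncompartmental analysis. Terminal half-life was fitted monoexponentially to the last four time points. AUC24 combined the trapezoidal rule over mean points with exact integration of the fitted curve extrapolated to 24 h.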

[5] = Ratio of fAUC (24 hrs) in NMRI mouse at 30 mg/kg administered every 2 hrs to MIC for Staphylococcus aureus E19977; type: functional
Summary of the method: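 Modeled free AUC over 24 h divided by the MIC, not measured directly. Single subcutaneous DCX doses were given to NMRI mice, and plasma was assayed by S. lutea bioassay. Noncompartmental analysis used trapezoidal mean points plus a fitted monoexponential extrapolated to 24 h. Free fraction came from a square-root fit to plasma ultrafiltration binding (10–400 mg/liter spike, 1 h, 37°C). The MIC was measured by broth microdilution at pH 7.4.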

[6] = species on record: Mus musculus; test: Protein binding in NMRI mouse infected with Staphylococcus aureus E19977 at 30 mg/l by ultrafiltration; type: ADME, organism-based; settings: in vivo
Summary of the method: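 Plasma binding was measured by ultrafiltration. EDTA blood from healthy mice, or from NMRI mice infected intraperitoneally for 6 h with E19977, was spiked with DCX at 10–400 mg/liter, with PBS controls. Samples were held 1 h at 37°C, then centrifuged through 30-kDa filters at 3,000 × g for 8 min at 37°C. Total and filtrate drug were measured by S. lutea bioassay.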

[7] = system: Staphylococcus aureus; test: Bactericidal activity against Staphylococcus aureus E19977 assessed as log reduction in bacterial count at 10 times MIC after 5 hrs by time-kill assay; type: functional
Summary of the method: (§2)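 Broth time-kill: MSSA at 10⁶ CFU/ml exposed to a wide range of dicloxacillin concentrations. CFU counted after 5 and 24 h and expressed as change in log₁₀ CFU/ml from time zero. Multiples refer to the MIC by CLSI microdilution at pH 7.4. n = 3.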

[8] = system: Staphylococcus aureus; test: Bactericidal activity against Staphylococcus aureus E19977 assessed as log reduction in bacterial count at 100 times MIC after 5 hrs by time-kill assay; type: functional; summary of the method: as §2
[9] = fT>MIC in Staphylococcus aureus E19977 infected NMRI mouse at 120 mg/kg administered every 3 hrs; type: functional
Summary of the method: (§3)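 Calculated percentage of 24 h at steady state that free plasma DCX exceeds the strain MIC (microdilution, pH 7.4). Concentrations were simulated from single subcutaneous dose plasma curves in NMRI mice (S. lutea bioassay), adjusted with a square-root model of concentration-dependent free fraction from ultrafiltration. The regimen was dosed subcutaneously in mice infected intraperitoneally with 10^7.4 CFU, and peritoneal CFU were read after 24 h of therapy.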

[10] = fT>MIC in Staphylococcus aureus E19977 infected NMRI mouse at 120 mg/kg administered every 6 hrs; type: functional; summary of the method: as §3
[11] = system: Staphylococcus aureus; test: Bactericidal activity against Staphylococcus aureus E19977 assessed as log reduction in bacterial count at 100 times MIC after 24 hrs by time-kill assay; type: functional; summary of the method: as §2
[12] = system: Staphylococcus aureus; test: Bactericidal activity against Staphylococcus aureus ATCC 25923 infected in human THP-1 cells assessed as log change in bacterial count after 24 hrs; type: functional
Summary of the method: (§4)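 Human THP-1 macrophages were infected with opsonized S. aureus at 4 bacteria per macrophage for 45 min. Non-phagocytized bacteria were removed by washing and a brief incubation in PBS with gentamicin 50 mg/liter. Cells were then incubated up to 24 h with DCX over a wide range of extracellular concentrations. The read-out was Δlog CFU per mg cell protein versus time zero (n = 3), with sigmoidal fitting and Cstatic by interpolation.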

[13] = system: Staphylococcus aureus; test: Bactericidal activity against Staphylococcus aureus E19977 assessed as log reduction in bacterial count at 10 times MIC after 24 hrs by time-kill assay; type: functional; summary of the method: as §2
[14] = system: Staphylococcus aureus; test: Antimicrobial activity against Staphylococcus aureus ATCC 25923 after 24 hrs; type: functional, organism-based; settings: ATCC 25923, 24 h; summary of the method: as §1
[15] = Ratio of fCmax in NMRI mouse at 200 mg/kg administered every 6 hrs to MIC for Staphylococcus aureus E19977; type: functional
Summary of the method: (§5)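 Free Cmax/MIC was modelled, not measured. Single-dose subcutaneous plasma curves from NMRI mice were projected to the multiple-dose regimens. Free fraction came from a square-root fit of unbound fraction versus total concentration. Binding was measured by ultrafiltration of mouse plasma spiked with 10–400 mg/liter and held 1 h at 37°C. MIC was for strain E19977.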

[16] = system: Staphylococcus aureus; test: Bactericidal activity against Staphylococcus aureus E19977 assessed as log reduction in bacterial count at MIC after 5 hrs by time-kill assay; type: functional; summary of the method: as §2
[17] = Ratio of fCmax in NMRI mouse at 240 mg/kg administered every 6 hrs to MIC for Staphylococcus aureus E19977; type: functional; summary of the method: as §5
[18] = system: Staphylococcus aureus; test: Bacteriostatic activity against Staphylococcus aureus ATCC 25923 infected in human THP-1 cells at MIC after 24 hrs; type: functional, organism-based; summary of the method: as §4
[19] = system: Staphylococcus aureus; test: Antimicrobial activity against Staphylococcus aureus ATCC 25923 by broth microdilution method at pH 7.4
[20] = system: Staphylococcus aureus; test: Bacteriostatic activity against Staphylococcus aureus ATCC 25923 infected in human THP-1 cells at 100 times MIC after 5 hrs; type: functional, organism-based; summary of the method: as §4
[21] = Ratio of fCmax in NMRI mouse at 340 mg/kg administered every 24 hrs to MIC for Staphylococcus aureus E19977
[22] = system: Staphylococcus aureus; test: Bactericidal activity against Staphylococcus aureus ATCC 25923 infected in human THP1 cells assessed as log reduction in bacterial count at 100 times MIC after 24 hrs by time-kill assay; type: functional, THP-1
Summary of the method: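 Intracellular model in THP-1 macrophages: opsonized S. aureus was added at 4 bacteria per macrophage for 45 min. Non-phagocytized bacteria were removed by washing and brief PBS incubation with gentamicin (50 mg/liter). Cells were then incubated up to 24 h with a wide range of extracellular dicloxacillin concentrations. Result is change in log₁₀ CFU per mg cell protein from time zero. n = 3.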

[23] = Ratio of fCmax in NMRI mouse at 300 mg/kg administered every 12 hrs to MIC for Staphylococcus aureus E19977; type: functional; summary of the method: as §5
[24] = system: Staphylococcus aureus; test: Antimicrobial activity against Staphylococcus aureus ATCC 25923 infected in human THP-1 cells after 24 hrs; type: functional, organism-based; settings: ATCC 25923, THP-1, 24 h; summary of the method: as §4

Cmax [2]: 222 µg/mL
AUC at 24 h [4]: 70400 ng·h/mL
fAUC/MIC [5]: 39.32 h
Activity [6]: 91.9%
fT>MIC [9]: 75.56%
fT>MIC [10]: 37.78%
EC50 [14]: 0.06 µg/mL (≈ 0.128 µM)
MIC [19]: 0.125 µg/mL (≈ 0.266 µM)
EC50 [24]: 0.04 µg/mL (≈ 0.085 µM)
Compound: Cc1onc(-c2c(Cl)cccc2Cl)c1C(=O)N[C@@H]1C(=O)N2[C@@H]1SC(C)(C)[C@@H]2C(=O)O [DICLOXACILLIN]
Emax [1]: -3.19 deltalog10CFU/ml
Activity [3]: Non-toxic
FC [7]: <1
FC [8]: <1
FC [11]: 3
Emax [12]: -1.19 deltalog10CFU/ml
FC [13]: 3
Ratio [15]: 101.92
FC [16]: <1
Ratio [17]: 136.18
Activity [18]: Active
Activity [20]: Active
Ratio [21]: 233.35
FC [22]: <1
Ratio [23]: 196.76
